The source of these data is ChEMBL document CHEMBL4513216, “Probing the Open Global Health Chemical Diversity Library for Multistage-Active Starting Points for Next-Generation Antimalarials” (ACS Infect Dis, 2020).

The data set in a line: Toxicity liver stage against HepG2, at 10uM. Type of data set: cell-based. Also noted: test concentration 10 uM, cell line HepG2-A16-CD81EGFP. The settings on record: human, HepG2-A16-CD81EGFP cells; read-out: INHIBITION
The essentials:
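Uninfected HepG2-A16-CD81EGFP cells, 3 × 10^3 per well, 1536-well, plated on prespotted compound at 10 μM final, parasite-free screening media added to match infected plates; puromycin 10 μM positive, DMSO 0.5% negative; run in parallel with 48 h PbLuc assay at 37 °C, 5% CO2; viability by CellTiter-Glo luminescence, normalized to controls.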
As to `O=C(CCc1cc2n(n1)CCNC2)NCCS(=O)(=O)N1CCCC1`, the cytotoxicity at 10 µM was found to be 0.487%.

Take `Cc1cnc(N2C[C@H]3CCCC(N(C)Cc4ccccn4)[C@H]3C2)nc1` (some centres undefined): the cytotoxicity at 10 µM was -104%. In the case of `CC(C)C(C(=O)N1CCN(c2ccncc2)CC1)n1cncn1` (centres undefined) it was -9.35%; in that of `CC(C)n1ccnc1CN1CCCN(C(=O)c2cccnc2O)CC1`, 1.74%; in that of `c1ccc(-c2cc(CN3C[C@H]4CC[C@H]3C4)on2)cc1`, -5.33%. With `CN(CCc1ccccn1)C(=O)CCC1CCCN(c2ccncc2)C1` (centres undefined), the cytotoxicity at 10 µM was -3.48%. As for `CCN(Cc1cc(=O)n2cc(Br)ccc2n1)C1CC1`, the cytotoxicity at 10 µM amounted to 7.95%. `Cc1nnc(N2CCCC3(CN(Cc4ccc(C)s4)CCO3)C2)o1` (centres undefined): the cytotoxicity at 10 µM is -14.6%. On to `CCc1ccccc1OCC(=O)N1CCOCC1c1ncon1` (centres undefined), for which the cytotoxicity at 10 µM was -8.93%. Next, `COC(=O)CC(c1ccc(OC)c(OC)c1OC)c1c(O)n[nH]c1C` (centres undefined): 4.02%.

For `CC(Cc1ccco1)NC(=O)Nc1ccc(N(C)C)nc1` (centres undefined), the cytotoxicity at 10 µM is -7.22%. As for `CC(=O)N1CCN(C(=O)C[C@@H]2C[C@@H](C(C)C)[C@H](CC#N)C=C2C)CC1`, the cytotoxicity at 10 µM is -1.01%. In the case of `CSc1nc(O)c(Cc2ccccc2)c(=O)n1-c1ccccc1` it was -6.24%; in that of `CC(C)(C)c1nc(CN(Cc2cccs2)C2CCS(=O)(=O)C2)cs1` (centres undefined), 16%. As for `Cc1ccsc1C(=O)N1CCN(Cc2cscn2)CC1`, the cytotoxicity at 10 µM is -12%.

As to `O=C1CSC(c2ccsc2)c2sccc2N1` (centres undefined), the cytotoxicity at 10 µM came to 2.19%.

Consider `CC(OCC1CC1)C(=O)N1CCCN(Cc2cscn2)CC1` (centres undefined), for which the cytotoxicity at 10 µM was -5.16%.

Regarding `Cc1nccn1C1CCCN(C(=O)c2ccc(-n3cccn3)nc2)C1` (centres undefined), the cytotoxicity at 10 µM was -9.18%. In the case of `Cc1cccc(S(=O)(=O)N2C[C@@H]3OCCN(C(C)C)[C@@H]3C2)c1` it was 7.64%; in that of `CC(C)c1nc2c(n1C)CCN(Cc1nc(-c3cccnc3)no1)C2`, -1.43%; in that of `COc1ncnc(N)c1CNCC(C)SC` (centres undefined), -0.554%. For the molecule `O=C(CSC1=NS(=O)(=O)c2cc(F)ccc2N1)Nc1ccc(Cl)c(Cl)c1`, the cytotoxicity at 10 µM worked out at 11.5%. In the case of `COCCC(=O)N1CCn2c(COCC3CC3)cnc2C1C` (centres undefined) it was 4.17%; in that of `CC(C)N(Cc1nc(-c2cccs2)no1)CC1CCC(=O)N1` (centres undefined), -0.475%. On to `O=C(NCc1ccccc1)[C@H]1C[C@H]2CN(C(=O)NC3CCCC3)C[C@@H]1O2`, for which the cytotoxicity at 10 µM amounted to 2.17%. Take `CC(C)(C)c1cnc(CN2CCC(NC(=O)NC3CCCCC3)CC2)o1`: the cytotoxicity at 10 µM was -3.73%. With `CN(C)C(=O)[C@@H]1CCO[C@@H]2CCN(CCOCc3ccccc3)C[C@H]21`, the cytotoxicity at 10 µM was -0.902%. With `CCOC(=O)N1[C@@H](c2ccco2)[C@@H](C(=O)O)C[C@]12CCCCNC2=O`, the cytotoxicity at 10 µM was -2.98%.

Regarding `CC(=O)N1CCCC(c2nccnc2-c2ccc(CO)cc2)C1` (centres undefined), the cytotoxicity at 10 µM came out at 1.03%.

As for `CCCc1nnc(N2CCC3(CC2)CN(C)C(=O)O3)o1`, the cytotoxicity at 10 µM worked out at 2.64%. Next, `Cc1n[nH]c(C)c1Sc1ccccc1NC(=O)N1CCOCC1`: 4.63%. In the case of `O=C(CN1CCCC(c2noc(C3CC3)n2)C1)N1CCCC1` (centres undefined) it was 1.87%; in that of `Cn1cc(CN2CC[C@H]3CO[C@H](CNc4ncccn4)[C@H]3C2)cn1`, -15.6%; in that of `Cc1cccc(C)c1OC1CN(Cc2cnn(C)c2)C1`, 7.97%. In the case of `Cc1cc(C)n(CC2CCCN2Cc2ncc(C(C)(C)C)o2)n1` (centres undefined) it was -1.64%.

As to `CCNc1ncc(C(=O)Nc2nnc(N3CCCCC3)[nH]2)s1`, the cytotoxicity at 10 µM was -12.4%. On to `CN(C(=O)c1cccc(OCC(F)F)n1)c1ccc2c(c1)CCO2`, for which the cytotoxicity at 10 µM is 43%. In the case of `CCC(=O)Nc1ccc(OCC(=O)N(C)C(C)c2ccon2)cc1` (centres undefined) it was 5.22%; in that of `Cc1ccnc(C(Nc2nccc(-c3ccc(C)nc3C)n2)C2CC2)c1` (centres undefined), -1.89%; in that of `CN1CCC(C(=O)NCCC2CN(c3cnn(C)c(=O)c3)CCO2)CC1` (centres undefined), 5.75%. In the case of `Cc1nnc(N2CC[C@@]3(O)CCNC[C@H]3C2)c2ccccc12` it was 2.61%; in that of `Cc1ccc2c(c1C)OCC2NCc1cccc(C#N)c1` (centres undefined), 9.91%. In the case of `O=C1CC[C@@H](CN(Cc2ccncc2)Cc2nc(-c3cccs3)no2)N1` it was -10.7%.

Turning to `CC(NCc1cc(O)c2cccc(F)c2n1)c1ccccc1O` (centres undefined), the cytotoxicity at 10 µM was 4.28%. Consider `O=C(c1cn2ccsc2n1)N1CCOCC(O)(CN2CCCC2)C1` (centres undefined), for which the cytotoxicity at 10 µM turned out to be 4.6%. In the case of `Cc1cnc(N2C[C@H]3C[C@H](C(=O)N4CCN(C)CC4)N(C)[C@H]3C2)nc1` it was -135%. Next, `Cc1oc(-c2ccc(Cl)cc2)nc1C(=O)NC1=NCCS1`: 4.65%; `Cc1ccccc1C(=O)N1C[C@@H](O)[C@H](N2CCOCC2)C1`: 9.3%. Next, `CC[C@H](C)[C@H](N)C(=O)N1CC(=O)c2sc(NCc3ccccc3)nc2C1`: -9.58%; `CC(C)(CNC(=O)C1CCCN(C(N)=O)C1)c1cccc(Cl)c1` (centres undefined): 1.75%; `COc1cc(C(=O)N(C)Cc2cc(C(=O)O)c(C)o2)cc(OC)c1OC`: -1.76%. With `Cn1ccc(CN2CCC(CN3CCOCC3)CC2)cc1=O`, the cytotoxicity at 10 µM was -11%. In the case of `CCN(Cc1noc(C2CCC2)n1)C(=O)CCc1cc2n(n1)CCNC2` it was 10.5%. Next, `CCOc1ccccc1-c1noc(CN2CCOC(CN(C)C)C2)n1` (centres undefined): -5%; `COc1ccc(CC(=O)N2CCCC(n3nc(C)cc3C)C2)cc1` (centres undefined): 0.471%. Next, `CNC(=O)CS(=O)(=O)C1CCN(S(=O)(=O)c2cccc(Cl)c2C)CC1`: 4.73%. In the case of `COc1ccc(CNC(=O)NCCc2csc(C)n2)cn1`, the cytotoxicity at 10 µM is -7.05%. Next, `C[C@H](O)CNC(=O)c1cnc(-c2ccccc2)nc1O`: -17.8%. For the molecule `O=C(N[C@@H]1CN(CC2CC2)[C@@H]2CCCO[C@@H]21)c1cscn1`, the cytotoxicity at 10 µM was -109%. Take `CN(CCc1ccccn1)C(=O)C(O)c1ccc(Br)cc1` (centres undefined): the cytotoxicity at 10 µM was -0.779%. Regarding `COCCCn1ccc(NCc2ccc(NC(C)=O)cc2)n1`, the cytotoxicity at 10 µM is 2.33%.

On to `NC1(C(=O)NCC2CCCN(Cc3cccc4nonc34)C2)CCC1` (centres undefined), for which the cytotoxicity at 10 µM was -43.8%. In the case of `CN(CCC#N)C(=O)CN1CCCC1c1cccs1` (centres undefined) it was -8.83%; in that of `COc1ccc(COCC(O)CNC(=O)c2ccc(C)c(F)c2)cc1` (centres undefined), -0.584%. As to `CCS(=O)(=O)NCC(=O)NC(c1cc(C)sc1C)C(C)C` (centres undefined), the cytotoxicity at 10 µM worked out at 3.77%. In the case of `Cc1ccc(N2CC(c3nccc(C)n3)C2)nn1` it was 8.82%; in that of `CN(CCCNC(=O)c1cccc(OCC(N)=O)c1)CC(F)(F)F`, -10.4%.

For the molecule `Cc1nnc([C@@H]2CCO[C@@H]3CCN(C(=O)Cc4ccccn4)C[C@@H]32)o1`, the cytotoxicity at 10 µM came out at 10.1%. In the case of `Cn1ccnc1SCCNc1ccnc(C(F)(F)F)n1` it was -50.4%; in that of `CCOc1ncccc1NC(=O)N1CCC(n2cncn2)CC1`, 6.64%; in that of `CN1CCN(CC2CN(CC3CC3)Cc3nccn3C2)CC1` (centres undefined), -76.1%. Next, `CCc1cc(C)c(C(=O)N2CCCC2CC(=O)c2cnn(C)c2)o1` (centres undefined): 5.22%.

Turning to `COCC(=O)N1C[C@@H]2OCCN(Cc3c(C)noc3C)[C@@H]2C1`, the cytotoxicity at 10 µM is -0.722%. Next, `Cc1nc2c(c(N3CCN(c4ncccc4C(N)=O)CC3)n1)CCNC2`: -4.69%. In the case of `Cc1ccc(NCc2ncc(C(C)(C)C)o2)c(Cl)c1`, the cytotoxicity at 10 µM was -15.4%. Turning to `COCCn1c2c(ccc1=O)CCN(C(=O)NC1CC1)CC2`, the cytotoxicity at 10 µM stood at 1.77%. Next, `CS(=O)(=O)N1CCCC(C(=O)Nc2cnn(Cc3ccc(Cl)cc3)c2)C1` (centres undefined): -6.5%; `COCCN1CCc2c(c(COc3cccnc3)nn2C)C1`: -113%.

For `CCN1Cc2cc(F)ccc2N(C(C)=O)CCC1=O`, the cytotoxicity at 10 µM was -4.78%. Next, `CC(C)S(=O)(=O)N1CCCC(c2nnc(Cn3ccnc3)n2C)C1` (centres undefined): -2.83%; `O=C(CCc1cccs1)N1CCC(N2CCNC2=O)CC1`: 5.37%; `COc1ccc(OCc2cc(C(=O)N3CCOCC3)n[nH]2)c(Cl)c1`: -3.66%. Turning to `CN(C)C(CNC(=O)NCc1cc[nH]n1)c1ccco1` (centres undefined), the cytotoxicity at 10 µM was -5.47%.

Turning to `COCCCNC(=O)CCn1nc(C)c2ccccc21`, the cytotoxicity at 10 µM amounted to 9.87%. Regarding `NC(=O)C1CCCN1Cc1cccc(NC(=O)c2ccsc2)c1` (centres undefined), the cytotoxicity at 10 µM was found to be 16.3%. Consider `Cc1nnc2n1CCN(CCOc1cccc(C#N)c1)C2`, for which the cytotoxicity at 10 µM is -7.88%. In the case of `CS(=O)(=O)NCC(=O)N[C@H]1CN(CC2CC2)C[C@@H]1c1ccccc1` it was -0.29%; in that of `COc1cccc(NC(=O)N2CC[C@@H]3CN(C)S(=O)(=O)[C@@H]3CC2)c1`, 7.3%; in that of `COc1c(C2CCCN2CC(=O)Nc2nccs2)c(C)nn1C` (centres undefined), -2.38%. Regarding `CC(C)n1cc(N2CC(C(=O)N3CCc4ccccc4C3)CC2=O)cn1` (centres undefined), the cytotoxicity at 10 µM is -153%. Next, `COc1cc(NC(=O)NC2CC2)ccc1N1CCOC1=O`: -6.44%. In the case of `O=C(NCC(O)C1CC1)Nc1cnn(Cc2ccccc2)c1` (centres undefined) it was 4.85%; in that of `CCn1cc(CN2CCCC(c3[nH]ncc3-c3ccc(F)cc3)C2)cn1` (centres undefined), 1.63%; in that of `Cc1nc(-c2ccccc2)sc1CSCCC(N)=O`, -7.97%.
